# Compound activity deposited in PubChem BioAssay by Sanford-Burnham Center for Chemical Genomics.
# SENP8 block-1: SENP8 protease inhibitors, primary screen, biochemical, luminescence; inhibition, % at 10 µM; purified SENP8, Z-RLRGG-aminoluciferin cleavage; AID 2540, 2010; actives 1.2% (n = 330,000); Sentrin-specific protease 8 (Homo sapiens), Q96LD8; in the data active = inhibition above about 50%
# SENP8 block-2: human SENP8 protease inhibitors, primary screen, biochemical, fluorescence, Nedd8 protein substrate, uHTS | actives 0.64% (n = 360,000) | inhibition, % at 20 µM | recombinant SENP8 | AID 602440, 2012 | Sentrin-specific protease 8 (Homo sapiens), Q96LD8; in the data active = inhibition mostly above about 40%, no sharp cut-off; inactive = mostly below about 27%
# SENP7 block: SENP7 protease inhibitors, primary screen, biochemical, luminescence, uHTS. recombinant SENP7, Z-RLRGG-aminoluciferin luminescence, 40 min. inhibition, % at 5 µM. actives 1.5% (n = 330,000);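 active = inhibition above about 50% at the single test dose, limit read from the data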
# Apaf-1 inh: inhibitors of human Apaf-1 apoptosome, primary screen, biochemical, DEVD-Rh110 fluorescence, uHTS; Apoptotic protease-activating factor 1 (Homo sapiens), O14727; reconstituted apoptosome caspase-3 activity; inhibition, % at 20 µM; actives 0.71% (n = 330,000); active = inhibition of at least 40% at 20 µM
#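 Material: cell-free apoptosome with Apaf-1, procaspase-3 and caspase-9; Buffer or medium: Hepes pH 7.5 with detergent and BSA; Reagent: cytochrome c trigger plus (Z-DEVD)2-Rh110 caspase-3 substrate; Times: compound with Apaf-1, dATP, procaspase-3 30 min, then 50 min reaction, room temperature; Technique: Rh110 fluorescence intensity.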
# UBC13 inh: UBC13 polyubiquitin chain formation inhibitors, primary screen, biochemical, TR-FRET, uHTS | Ubiquitin-conjugating enzyme E2 N (Homo sapiens), P61088 | actives 0.47% (n = 330,000) | inhibition, % at 20 µM; in the data active = inhibition above about 45%, passing the limit was not always enough
# SENP6 inh: SENP6 protease inhibitors, primary screen, biochemical, luminescence, uHTS; Sentrin-specific protease 6 (Homo sapiens), Q9GZR1; inhibition, % at 10 µM; Recombinant SENP6 catalytic domain, aminoluciferin luminescence; actives 1.8% (n = 330,000);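 active = inhibition above about 50% at the single tested dose, limit read from the data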
# Numbers stand for hits; – = inactive; · = no result given. Most compounds without a hit are left out; they make up all but 3% or so of the library.
SMILES,SENP8 block-1,SENP8 block-2,SENP7 block,Apaf-1 inh,UBC13 inh,SENP6 inh
O=[N+]([O-])c1ccc(O)c(/C=N/Nc2ccc(Cl)nn2)c1,–,–,–,–,–,54.4
CC1=NN(c2ccccc2)C(=O)/C1=C\c1cc(C)n(C)c1C,–,44,–,–,–,–
O=[N+]([O-])c1cc(Cl)cc(/C=N/n2cnnc2)c1O,–,47,–,–,–,–
CCN(Cc1ccccc1)S(=O)(=O)c1ccc(C(=O)N(CCCN(C)C)c2nc3ccc(F)cc3s2)cc1,–,–,–,–,–,–
CC(C)n1cnc2cc(NCc3nc4ccccc4n3C)ccc21,–,–,–,–,–,62
O=C(CN1CCN(c2ccc(O)cc2)CC1)NCC(=O)Nc1ccc(F)c(F)c1F,–,–,–,–,–,–
CCn1cc(-c2ccnc3cc(C(=O)O)nn23)c(C)n1,95,–,–,–,–,–
N#Cc1ccc(N2Cc3ccccc3C2=NC(=O)c2cccnc2Cl)cc1,–,–,–,–,–,–
COc1ccc(C(=O)COC(=O)c2cccnc2Cl)c(OC)c1,–,–,–,–,–,–
O=C(Nc1cc(Cl)ccc1-n1cncn1)c1cccs1,–,–,–,–,–,–
c1ccc(-c2ccc(-c3ccccn3)nn2)nc1,71,·,89,–,–,83
O=c1[nH]nc(CNc2ccc(C(F)(F)F)cc2)c2ccccc12,–,–,–,–,–,–
CN(C1=C(NC(=O)c2ccc(Cl)cc2)C(=O)c2ccccc2C1=O)c1ccccc1,–,57,–,–,–,–
COc1cc(OC)cc(C(=O)N[C@H](C(=O)NCc2cccs2)C(C)C)c1,–,–,–,–,–,–
COc1cccc(NC(C)C(=O)Nc2cc([N+](=O)[O-])ccc2Cl)c1 (centres undefined),–,–,–,–,–,–
Cc1ccc(C(=O)N2CCN(c3ccc(NC(=O)c4cc(C)cc(C)c4)cc3)CC2)cc1,–,–,–,–,–,–
O=C(Nc1sc2c(c1C(=O)O)CCCC2)c1ccc(Cl)cc1,78.0,–,–,–,–,89.1
C=CCN1C(=O)/C(=C/c2ccc(OC(C)=O)c(OCC)c2[N+](=O)[O-])SC1=S,·,65,·,·,·,·
CCCCCCCCCCCC1=C(O)C(=O)C=C(O)C1=O,·,45.9,·,·,·,·
COc1cccc(-c2cc(C(F)(F)F)c3c(N)c(C#N)sc3n2)c1,–,·,86,–,–,–
O=C1C(Cl)=C(NCCCO)C(=O)c2ccccc21,–,83,–,45,–,–
CCN(CC)CCn1c(N)cc(=O)[nH]c1=O,–,–,–,–,–,–
CC1=NN(c2ccccc2)C(=O)/C1=C/C=C/c1ccc(N(C)C)cc1,·,38,·,·,·,·
O=C(Nc1nc2c(s1)CCCC2)c1cccs1,92.4,–,96.4,–,–,95.0
Cc1[nH]c2ccc(C(=O)NCCN3CCOCC3)cc2c1C,–,–,–,–,–,–
SMILES,SENP8 block-1,SENP8 block-2,SENP7 block,Apaf-1 inh,UBC13 inh,SENP6 inh
NS(=O)(=O)c1ccc(N/N=C/c2ccc(O)cc2O)c([N+](=O)[O-])c1,–,54,–,–,–,–
COc1ccc2oc(C(=O)Nc3nc4ccc(S(C)(=O)=O)cc4s3)c(C)c2c1,–,–,–,–,–,–
O=C(O)CC(NC(=O)Cc1ccc([N+](=O)[O-])cc1)c1ccc2c(c1)OCO2 (centres undefined),–,–,–,–,–,–
O=C(CCC1N=C2c3ccccc3N=C(SCc3ccc(Cl)cc3)N2C1=O)NCc1ccco1 (centres undefined),–,–,–,40.8,–,–
O=C1C=C(Nc2cccc3cccnc23)c2ccccc2C1=O,–,43,–,47,–,–
COc1ccc(C(=O)c2coc3c2C(=O)C(=O)c2ccccc2-3)cc1,–,83,–,–,–,–
O=[N+]([O-])c1ccc(O)c(/C=N/NC2=NS(=O)(=O)c3ccccc32)c1,82.4,–,94.7,–,–,86.2
COc1ccc(Cc2cc(NCc3ccccc3)c3ncn(C(C)C)c3c2)cc1,–,–,–,–,–,–
CCOc1cc(N2CCOCC2)c(OCC)cc1NC(=O)CSc1cccc[n+]1[O-],–,47,–,–,–,–
Cc1noc(C)c1S(=O)(=O)N1CCN(c2ccccc2Cl)CC1,–,–,–,–,–,–
